The values below come from ChEMBL document CHEMBL4422648, “Synthesis, biological evaluation and mode of action studies of novel amidinourea inhibitors of hepatitis C virus (HCV)” (Bioorg Med Chem Lett, 2019).

The test system of one data set is Huh-7. Description: Cytotoxicity against human HuH7 cells at 10 uM after 24 hrs by WST-1 assay. The data set is classed as cell-based. As to conditions: huh-7, 24 h. In outline:
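Huh7 cells were incubated 24 h with 10 µM of each compound before cell viability was assessed.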
In general terms: Tetrazolium dyes change colour on reduction, which living cells bring about.

Data set [1] concerns Hepatitis C virus. Description: Antiviral activity against HCV pseudo-particle infected in human HuH7 cells assessed as inhibition of HCV pseudo particles entry at 10 uM preincubated for 1 hr followed by viral infection and measured after 72 hrs by bright-glo luciferase reporter gene assay. The data set is classed as functional, organism-based. As to conditions: Hepacivirus hominis. In outline:
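Huh7 cells were pretreated with 10 µM compound for 1 h. They were then infected with HCV pseudo-particles for 3 h in the compound's presence. Entry was detected 72 h post infection; bafilomycin served as the positive control.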

Data set [2] relates to Hepatitis C virus. Description: Antiviral activity against HCV sub-genomic replicon infected in human Huh7 cells at 10 uM added immediately with viral infection and measured after 24 hrs by bright-glo luciferase reporter gene assay relative to control. The data set is classed as functional. The procedure, abridged:
(§1)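 Huh7 cells were electroporated with HCV subgenomic replicon RNA. Compound at 10 µM was added either immediately at seeding or after 24 h to let replication establish. Luciferase was measured after 24 h of treatment.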

In data set [3] the test system is Hepatitis C virus. The experiment in a line: Antiviral activity against HCV sub-genomic replicon infected in human Huh7-J20 cells after 24 hrs by bright-glo luciferase reporter gene assay. The data set is classed as functional, organism-based. In outline: (§2)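 Subgenomic replicon RNA was electroporated into cells, which were exposed for 24 h to a dose range from 30 µM in 1:3 dilutions. Replication was read by luciferase, with cell viability measured alongside.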
For orientation: In antiviral work, replicon cells carry a viral genome segment that copies itself.

Data set [4] can be described thus: Cytotoxicity against human Huh7-J20 cells infected with HCV sub-genomic replicon assessed as reduction in cell viability up to 30 uM after 24 hrs by WST-1 assay. The data set is classed as cell-based. In outline:
as §2

Data set [5] can be described thus: Cytotoxicity against human Huh7-J20 cells infected with HCV JFH-1 after 72 hrs by WST-1 assay. The class given is cell-based. The procedure, abridged:
(§3)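 HCVcc (JFH-1 clone) inoculated onto Huh7-J20 cells for 3 h. Infected cells were then exposed for 72 h to a dose range starting at 30 µM with 1:3 serial dilutions. Viral replication was read after harvest, and cell viability was measured in parallel.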

In data set [6] the test system is Hepatitis C virus. Description: Antiviral activity against HCV JFH-1 infected in human Huh7-J20 cells after 72 hrs by SEAP based assay. The class given is functional, organism-based, Hepacivirus hominis. As to conditions: JFH-1, Huh7-J20, 72 h. The procedure, abridged:
as §3

In data set [7] the test system is Hepatitis C virus. The experiment in a line: Antiviral activity against HCV sub-genomic replicon infected in human Huh7 cells at 10 uM added 24 hrs after viral infection and measured after 24 hrs by bright-glo luciferase reporter gene assay relative to control. The data set is classed as functional, Hepacivirus hominis. In outline: as §1
Data set [8] relates to Hepatitis C virus. The experiment in a line: Antiviral activity against HCV sub-genomic replicon infected in human Huh7 cells after 2 to 24 hrs by bright-glo luciferase reporter gene assay. The data set is classed as functional, organism-based. As to conditions: Hepacivirus hominis. The procedure, abridged:
(§4)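 Time course: Huh7 cells were transfected with HCV replicon RNA (wild-type subgenomic or replication-defective GND) and seeded in the presence of compound. Replication/translation signal was read at 2, 4, 8 and 24 h post transfection and compared with untreated cells at each time point.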

The subject of data set [9] is Hepatitis C virus. The experiment in a line: Antiviral activity against HCV replication defective replicon infected in human Huh7 cells after 2 to 8 hrs by bright-glo luciferase reporter gene assay. The class given is functional, organism-based. The note with it: Hepacivirus hominis. In outline: as §4
The subject of data set [10] is Hepatitis C virus. The experiment in a line: Antiviral activity against HCV replicon infected in human Huh7-J17 cells after 24 hrs by bright-glo luciferase reporter gene assay relative to control. The data set is classed as functional, Hepacivirus hominis.
In data set [11] the test system is Hepatitis C virus. The experiment in a line: Antiviral activity against HCV replicon infected in human Huh7 cells assessed as reduction in NS5A level after 8 to 24 hrs by Western blot analysis. The data set is classed as functional, organism-based. As to conditions: Hepacivirus hominis. In outline:
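After transfection with HCV replicon RNA, Huh7 cells were treated immediately for 8 or 24 h. Lysates were probed by western blot for NS5A and for unprocessed polyprotein.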

Data set [12] relates to Internal ribosome entry site (IRES). Description: Inhibition of HCV IRES transfected in human Huh7 cells assessed as inhibition of IRES-mediated translation after 24 hrs by dual luciferase reporter gene assay relative to control. The data set is classed as cell-based. The note with it: Hepacivirus hominis; dose or concentration not given here. The procedure, abridged: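 Huh7 cells were co-transfected with a plasmid for firefly luciferase driven by the HCV IRES and a plasmid for Renilla luciferase under the TK promoter, used to normalise transfection efficiency. Cells were exposed to compound for 24 h, then assayed by dual luciferase.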
In general terms: In a reporter assay the amount or activity of a reporter protein is the signal.

Data set [13] concerns Hepatitis C virus. The experiment in a line: Antiviral activity against HCV replicon infected in human Huh7 cells after 8 to 24 hrs by Western blot analysis. The note with it: Hepacivirus hominis.

Structures are written as SMILES. Calls of active or inactive are those of the source. No cut-off for these calls is given here.

Turning to `C=CCNC(=O)NC(=N)NCCCCNC(=O)c1ccccc1`, the Activity result in the data set on Huh-7 is given as “Non-Toxic”. For the same compound, the result with Hepatitis C virus [1] and in the data set with Hepatitis C virus [2] (Hepacivirus hominis) was inactive.
Regarding `C=CCNC(=O)NC(=N)NCCCCNC(=N)NC(=O)NCC=C`, the Activity entry in the data set on Huh-7 is on record as “Non-Toxic”. Besides, the result with Hepatitis C virus [1] and in the data set on Hepatitis C virus [2] (Hepacivirus hominis) was inactive.
Turning to `CO/C1=C\C(C)=C\[C@@H](C)[C@@H](O)[C@@H](C)C/C(C)=C/C=C/[C@H](OC)[C@@H]([C@@H](C)[C@@H](O)[C@H](C)[C@@]2(O)C[C@@H](O)[C@H](C)[C@@H](C(C)C)O2)OC1=O`, in the data set on Hepatitis C virus [1], the result was Active.
Regarding `C=CCNC(=N)NCCCCCCNCCCCCCNC(=N)NCC=C`, the Activity result in the data set on Huh-7 was “Non-Toxic”. Further, the outcome in the data set with Hepatitis C virus [1] and with Hepatitis C virus [2] (Hepacivirus hominis) was inactive.
Consider `N=C(NCCCCCCCCNC(=N)NCc1ccccc1)NCc1ccccc1`, for which the Activity entry with Huh-7 is “Non-Toxic”. Besides, the outcome in the data set on Hepatitis C virus [1] and in the data set on Hepatitis C virus [2] (Hepacivirus hominis) was inactive.
For `C=CCNC(=O)NC(=N)NCCCCNCCCNC(=N)NC(=O)NCC=C`, the Activity result in the data set on Huh-7 is “Non-Toxic”. The result in the data set with Hepatitis C virus [1] and in the data set on Hepatitis C virus [2] (Hepacivirus hominis) was inactive.
As to `C=CCNC(=O)NC(=N)NCCCCN`, the Activity entry with Huh-7 is on record as “Non-Toxic”. In addition, the result in the data set with Hepatitis C virus [1] and in the data set on Hepatitis C virus [2] (Hepacivirus hominis) was inactive.
As for `C#CCNC(=N)NCCCCCCNCCCCCCNC(=N)NCC#C`, the Activity entry in the data set with Huh-7 is recorded as “Non-Toxic”. The result with Hepatitis C virus [1] and in the data set on Hepatitis C virus [2] (Hepacivirus hominis) was inactive.
`C=CCNC(=O)NC(=N)NCCCN(C)CCCCN(C)CCCNC(=N)NC(=O)NCC=C`: the Activity result in the data set on Huh-7 is reported as “Non-Toxic”. For the same compound, the outcome in the data set on Hepatitis C virus [1] and with Hepatitis C virus [2] (Hepacivirus hominis) was inactive.
For the compound `C=CCNC(=O)NC(=N)NCCCNCCCCNCCCNC(=N)NC(=O)NCC=C`, the Activity result in the data set on Huh-7 is “Non-Toxic”; in the data set with Hepatitis C virus [2], 90%; in the data set with Hepatitis C virus [3] (Hepacivirus hominis), “Dose-dependent effect”; in data set [4] it was “Non-Toxic”; in the data set on Hepatitis C virus [7], 45%; in the data set on Hepatitis C virus [10], 45%. Moreover, the outcome with Hepatitis C virus [1] was inactive. Also, the IC50 (in general, the concentration at which inhibition is half-maximal) in the data set on Hepatitis C virus [3] (Huh7-J20, 24 h) was determined as 2.65 µM; in the data set on Hepatitis C virus [6] it was 12.3 µM. The cytotoxic concentration (CC50) (usually the concentration at which the toxic effect on the cells reaches its halfway point) at 72 h in data set [5] is 81.1 µM. The outcome in the data set with Hepatitis C virus [8], with Hepatitis C virus [9], in the data set on Hepatitis C virus [11] and with Hepatitis C virus [13] was Active. In addition, the inhibition (as a rule, how much of the control response was suppressed) in data set [12] came out at 40%.
Regarding `C=CCNC(=N)NCCCCCCCCNC(=N)NCC=C`, the Activity entry in the data set on Huh-7 is given as “Non-Toxic”. In addition, the outcome in the data set on Hepatitis C virus [1] and with Hepatitis C virus [2] (Hepacivirus hominis) was inactive.
